Screens from PubChem.
ROMK mod – human ROMK K+ channel modulation, primary screen; P48048; Tet-inducible ROMK, thallium flux fluorescence; actives lie on both sides; B-score at 10 µM; hit rate 2% among 130,000; AID 1918;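 active = signal ratio slope over the read window, or its plate-corrected B-score, at least 3 SD from the plate mean, either direction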;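 note: B-score of the F/F0 ratio slope over 7 to 12 s after thallium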
Target sequence (P48048 whole entry, looked up): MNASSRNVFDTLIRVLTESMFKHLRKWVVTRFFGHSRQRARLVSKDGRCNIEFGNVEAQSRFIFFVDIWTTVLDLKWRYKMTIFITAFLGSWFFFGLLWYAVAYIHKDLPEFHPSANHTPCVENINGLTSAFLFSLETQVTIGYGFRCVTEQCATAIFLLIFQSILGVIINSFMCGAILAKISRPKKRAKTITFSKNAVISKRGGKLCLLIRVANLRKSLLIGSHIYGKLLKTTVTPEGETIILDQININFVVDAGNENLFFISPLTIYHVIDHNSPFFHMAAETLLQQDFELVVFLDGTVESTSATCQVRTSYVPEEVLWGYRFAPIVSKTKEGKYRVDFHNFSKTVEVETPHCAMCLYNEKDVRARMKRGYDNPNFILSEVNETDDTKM
Biofilm kill mix – mixture kills Candida albicans biofilm cells; inhibition, % at 7.6 µM; C. albicans biofilm persisters + clotrimazole, fluorescence viability; primary screen in compound mixtures of four per well; hit rate 0.02% among 120,000; AID 1242;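 active = inhibition above 30.3% in the primary screen of four-compound pools, then above 30% when the compound was retested; inconclusive = passed the primary limit but could not be retested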;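 note: compounds exposed to preformed 24 h biofilms for 48 h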
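Test system: C. albicans CAF4-2 wild-type biofilms; buffer or medium: RPMI/MOPS medium, pH 7.0; schedule: 24 h biofilm formation, then 48 h compound exposure, 37 °C; detection: Alamar Blue fluorescence; measure: percent inhibition of biofilm viability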
ROMK retest – human ROMK channel modulation, retest confirmation; hit rate 54% among 3,000; ROMK thallium flux, fluorescence ratio; hits give low values; normalized thallium flux (F/F0 slope) at 10 µM; shares compounds with ROMK mod; AID 1917;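 active = Flux at 10 µM at least 3 SD below or above vehicle control mean in one or both replicates; inconclusive = no clear call, values can overlap the other calls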
Large screens that a line does not name were inactive (follow-up assays come after a bar, where shown). The full list was thinned out, with hits kept by preference.

O=C(Nc1ccccc1C(=O)Nc1nnc(C(F)(F)F)s1)c1ccccc1Cl	none (no result: ROMK mod) | ROMK retest 0.061
CCc1cccc(N(C(=O)c2csnn2)C(C(=O)NC(C)(C)C)c2ccncc2)c1 (configuration not stated)	none
CC1=NN(c2ccccc2)C(=O)/C1=C\c1ccc(Br)s1	none
CN(C)CCNC(=O)/C(=C/c1ccc(-c2ccc(Cl)cc2)o1)NC(=O)c1ccccc1	ROMK mod -4.38 | ROMK retest 0.0605
Cc1nc2cc(C(=O)OCC(=O)NC34CC5CC(CC(C5)C3)C4)ccc2n1-c1ccccc1	ROMK mod -2.99 | ROMK retest 0.0645
O=C(Nc1nccs1)c1cc(Cl)nc2ccccc12	none (no result: ROMK mod) | ROMK retest inactive
C#CCNC(=O)C1CCN(c2ccc(S(=O)(=O)N3CCOCC3)cc2Cl)CC1	none
Cc1cccc(C(=O)NC(=S)NNC(=O)Cc2ccccc2)c1	none
O=C(Nc1cc2c3c(c1)C1CCCC1CN3CC1CCCC21)c1ccccc1 (configuration not stated)	none (no result: Biofilm kill mix)
CCN(CC)c1ccc(/C=c2\sc3nc4ccccc4n3c2=O)c(O)c1	ROMK mod -4.8 | ROMK retest 0.03
O=C1OCC2=C1C(c1ccc(F)cc1)CC(=O)N2c1ccc(F)cc1 (configuration not stated)	none
CCOc1cc(Br)c(C=O)cc1OCC	ROMK mod 2.89 | ROMK retest 0.101
O=c1c(Cc2ccc(F)cc2)c(O)ccn1CCCn1ccnc1	none
Cc1ccccc1C=Nc1ccccc1C(N)=O	ROMK mod 2.77 | ROMK retest inactive
O=C1N/C(=C/c2ccc(N3CCOCC3)cc2)C(=O)N1Cc1ccc(F)cc1	none (no result: Biofilm kill mix)
N#C/C(=C/c1cc(Br)cs1)C(=O)NCC1CCCO1 (configuration not stated)	none (no result: ROMK mod, Biofilm kill mix) | ROMK retest 0.0643
COCCn1c(SCC(=O)Nc2cc(C)on2)nnc1-c1ccco1	none (no result: Biofilm kill mix)
Cc1ccccc1NS(=O)(=O)c1cc(S(C)(=O)=O)ccc1Cl	none (no result: Biofilm kill mix) | ROMK retest inactive
CN(C)c1ccc(N=Cc2nc(-c3ccccc3)oc2OC(=O)c2ccccc2)cc1	none (no result: ROMK mod)
CCOC(=O)c1c(/N=C/c2ccc(OC)cc2O)sc2c1CCN(C)C2	none (no result: ROMK mod)
COc1ccccc1-c1csc(NC(=O)c2ccc(N3C(=O)CCC3=O)cc2)n1	none
CC(C)n1c(NCCO)nc2ccccc21	none
COc1ccc(Cn2nnnc2C(c2ccc(C)cc2)N2CCN(C3CCCC3)CC2)cc1 (configuration not stated)	none (no result: ROMK mod, Biofilm kill mix) | ROMK retest 0.053
O=C(CSc1ncc(-c2ccccc2)n1C1CCCC1)N1CCc2ccccc21	ROMK mod -2.7 (no result: Biofilm kill mix) | ROMK retest inconclusive
NC(=O)c1nsc(C(=O)N(CC(=O)NC2CCCC2)Cc2ccc3c(c2)OCO3)c1N	none
CC(C)N(Cc1cn[nH]c1-c1ccc(-c2ccccc2)cc1)Cc1nccn1C	none
CCOC(=O)C(C)Sc1nnc(Cn2c(=O)sc3ccccc32)n1-c1ccccc1 (configuration not stated)	none (no result: ROMK mod, Biofilm kill mix) | ROMK retest inconclusive
O=C(NCCc1ccccc1)c1cccs1	none (no result: Biofilm kill mix)
COc1ccc(Cn2c(O)c(/C=N/NC(=O)c3cccnc3)c3ccccc3c2=O)cc1	ROMK mod -5.5 | ROMK retest 0.0316
CC1(C)Cc2nc(NC3CCCCC3)c(C#N)cc2CO1	ROMK mod -2.5 | ROMK retest inactive
Cc1cc(C)c(C)c(S(=O)(=O)N[C@@H](C)C(=O)OCC(N)=O)c1C	none
COc1nc(OC)nc(N2CCCCCC2)n1	none
COc1ccc(Cn2c(O)c(C=Nc3ccc(OC)cc3)c3ccccc3c2=O)cc1	none (no result: ROMK mod)
COc1cc(OC)cc(C(=O)N[C@H](C(=O)Nc2nc3ccc(S(C)(=O)=O)cc3s2)C(C)C)c1	none
Cc1ccc2cc3c(N)c(C(=O)N4CC(=O)Nc5ccccc54)sc3nc2c1	none (no result: ROMK mod, Biofilm kill mix) | ROMK retest 0.0465
Cc1cc2cc(CN(Cc3ccco3)C(=O)NCc3ccccc3)c(=O)[nH]c2cc1C	ROMK mod -5.18 (no result: Biofilm kill mix) | ROMK retest 0.059
Clc1ccc(OCc2cn3cccnc3n2)c2ncccc12	none (no result: Biofilm kill mix)
O=C(COc1ccc2c(c1)OCO2)Nc1ccccc1C(F)(F)F	none
O=C1NC(=O)/C(=C\c2ccc(O)cc2O)S1	none
O=C(N/N=C/c1c(O)n(-c2ccccc2Cl)c(=O)c2ccccc12)c1cccnc1	ROMK mod -3.56 | ROMK retest 0.0578
N#C/C(=C/c1ccc(N2CCOCC2)o1)c1ccc(Cl)cc1	none (no result: ROMK mod, Biofilm kill mix) | ROMK retest 0.0514
COc1cc(C=O)c(Br)cc1OC1CCCC1	none (no result: Biofilm kill mix)
COc1ccc(C2(CNC(=O)c3ccccc3[N+](=O)[O-])CCOCC2)cc1	none
N#Cc1c(N)n(CCOC(=O)c2cccc(Br)c2)c2nc3ccccc3nc12	none (no result: Biofilm kill mix) | ROMK retest inactive
O=c1c2oc3nc4c(cc3c2ncn1CCCc1ccccc1)CCCC4	none (no result: ROMK mod)
CCN(CC)C(=O)C(=O)Nc1ccc(F)c(Cl)c1	none
CN1CCN(CCCNC(=O)c2ccc(CSCc3cccc(Cl)c3)o2)CC1	none (no result: Biofilm kill mix)
CN(Cc1ccccc1)c1nc2c(c(=O)[nH]c(=O)n2C)n1CCSc1ncccn1	none (no result: Biofilm kill mix)
O=C1c2sc3nc4c(c(=O)n3c2C(=O)N1c1ccccc1)CCC4	none (no result: Biofilm kill mix)
O=S(=O)(NCc1ccccc1)NCc1ccccc1F	none (no result: ROMK mod)
CC1CCC(C(C)C)C(OC(=O)CSc2n[nH]c(=O)[nH]c2=O)C1 (configuration not stated)	none (no result: Biofilm kill mix)
Cc1ccc(NC(=O)C(=O)NCCOc2ccc(Cl)cc2)c(C)c1	none
Cc1ccc(CSCCNC(=O)c2ccc(Cl)c(S(=O)(=O)N3CCOCC3)c2)cc1	ROMK mod -4 (no result: Biofilm kill mix) | ROMK retest inactive
O=c1nc(/C=C/c2cc([N+](=O)[O-])ccc2Cl)cc(C(F)(F)F)[nH]1	ROMK mod -6.05 (no result: Biofilm kill mix) | ROMK retest 0.0403
O=C(COC(=O)c1ccncc1)Nc1ccccc1	none
COc1cccc(C(=O)O/N=C(\C)c2cnccn2)c1	ROMK mod -3.6 | ROMK retest 0.0635
COCC1CCCN(Cc2cn(-c3ccccc3)nc2-c2ccc3c(c2)OCO3)C1 (configuration not stated)	none
O=C(Nc1ccc(N2CCOCC2)cc1)C1CC(O)CN1S(=O)(=O)c1ccc(Cl)cc1 (configuration not stated)	none
COc1ccc(NC(=O)/C(Cl)=C(/Cl)S(=O)(=O)Cc2ccc(C)cc2)cn1	ROMK mod -3.78 (no result: Biofilm kill mix) | ROMK retest inconclusive
CCOC(=O)C(C)Oc1cccc2c(=O)n(CC(=O)NCc3ccc(F)cc3)ccc12 (configuration not stated)	ROMK mod 3.63 | ROMK retest inactive
CCOC(=O)c1ccc2c(c1)NCc1cccc(OC)c1O2	none (no result: ROMK mod)
O=C(c1ccccc1)c1cc(Cl)ccc1N1C(=O)C=CC1=O	ROMK mod -2.72 | ROMK retest 0.0619
O=C(Nc1cccc(S(=O)(=O)NC2=NCCCCC2)c1)c1cc(-c2ccc(Cl)cc2)nc2ccccc12	none
CSc1ccccc1C(=O)NCc1ccccc1C	none
COc1cc(CC(=O)Nc2ccc3nc(C)sc3c2)cc(OC)c1OC	none (no result: ROMK mod)
COc1ccc(NC(=O)c2ccc(-c3ccc(C)c4ccccc34)o2)cc1	ROMK mod 1.7 | ROMK retest inactive
